{"source": "paper PMC3654864", "about": "(Journal of medicinal chemistry, 2012)", "key": {"[1]": {"system": "PC3 prostate cancer cell lines", "experiment": "MTT cytotoxicity assay in PC3 cells", "assay_type": "cell-based, human"}, "[2]": {"experiment": "pH-responsive hydrolysis to emetine in phosphate buffer, quantified by HPLC", "assay_type": "physicochemical", "conditions": "for activation to emetine at pH 5.5: pH 5.5, over a 48 h period; for percent emetine released (hydrolysis to emetine) at pH 6.5: phosphate buffer pH 6.5, 37 °C", "procedure,_shortened": "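Pure test compound was incubated at 37 °C in aqueous phosphate buffer at pH 5.5, 6.5 or 7.4 for 24–48 h; stability at pH 7.4 was followed up to 5 days. Samples were analysed by HPLC to quantify released emetine. Percent conversion is the percent emetine in the sample mixture.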"}, "healthy mice": {"system": "healthy mice", "experiment": "In-vivo toxicity study in healthy mice", "conditions": "for toxicity on three-week follow-up: after 100 mg/kg iv daily for five days, studied for three weeks; for appearance of mice / percent weight loss relative to control mice: 33 mg/kg; for appearance of mice: 48 hours; for percent weight loss relative to control mice: within 48 hours of daily dosing; for percent weight change within 48 hours versus control group: 100 mg/kg; for signs of toxicity: 100 mg/kg body weight daily for five days"}, "[3]": {"system": "PC3 and LNCaP prostate cancer cell lines", "experiment": "In-vitro cytotoxicity in PC3 and LNCaP, summary statements for both lines", "assay_type": "cell-based, human", "procedure,_shortened": "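MTT colorimetric assay on human prostate cancer cells (androgen receptor-positive LNCaP, androgen receptor-negative PC3). Cells were exposed to six concentrations of test compound for 7 days, with viable cells read spectrophotometrically on days 3, 5 and 7. IC50 was taken from the day-7 read. Emetine was run in the same assay.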"}, "[4]": {"system": "LNCaP prostate cancer cell lines", "experiment": "MTT cytotoxicity assay in LNCaP cells", "assay_type": "cell-based, human", "conditions": "7 day, relative to compound 13"}, "[5]": {"conditions": "PC3, Figures 4a-f, time at which optimum IC50 is reached or pattern"}}, "note": "Where two headings read alike, the source gives them in different places.", "data": [{"smiles": "CC[C@H]1CN2CCc3cc(OC)c(OC)cc3[C@@H]2C[C@@H]1C[C@@H]1c2cc(OC)c(OC)cc2CCN1C(=S)NCc1ccc(OC)cc1", "note": "[Compound 5]", "values": [{"measurement": "progress of cytotoxicity (IC50) over day 3, 5 and 7", "setting": "[1]; [5]", "result": "an optimum IC50 value was obtained by day 5"}]}, {"smiles": "CC[C@H]1CN2CCc3cc(OC)c(OC)cc3[C@@H]2C[C@@H]1C[C@@H]1c2cc(OC)c(OC)cc2CCN1C(=S)NCc1ccc(Cl)cc1", "note": "[Compound 6]", "values": [{"measurement": "progress of cytotoxicity (IC50) over day 3, 5 and 7", "setting": "[1]; [5]", "result": "reach an optimum by day 3"}]}, {"smiles": "CC[C@H]1CN2CCc3cc(OC)c(OC)cc3[C@@H]2C[C@@H]1C[C@@H]1c2cc(OC)c(OC)cc2CCN1C(=O)NCc1ccccc1", "note": "[Compound 7]", "values": [{"measurement": "progress of cytotoxicity (IC50) over day 3, 5 and 7", "setting": "[1]", "result": "reach an optimum by day 3"}]}, {"smiles": "CC[C@H]1CN2CCc3cc(OC)c(OC)cc3[C@@H]2C[C@@H]1C[C@@H]1c2cc(OC)c(OC)cc2CCN1C(=O)NCc1ccc(OC)cc1", "note": "[Compound 8]", "values": [{"measurement": "progress of cytotoxicity (IC50) over day 3, 5 and 7", "setting": "[1]", "result": "progressive decrease in IC50 values"}]}, {"smiles": "CC[C@H]1CN2CCc3cc(OC)c(OC)cc3[C@@H]2C[C@@H]1C[C@@H]1c2cc(OC)c(OC)cc2CCN1C(=O)NCc1ccc(Cl)cc1", "note": "[Compound 9]", "values": [{"measurement": "progress of cytotoxicity (IC50) over day 3, 5 and 7", "setting": "[1]; [5]", "result": "reach an optimum by day 3"}]}, {"smiles": "CC[C@H]1CN2CCc3cc(OC)c(OC)cc3[C@@H]2C[C@@H]1C[C@@H]1c2cc(OC)c(OC)cc2CCN1S(=O)(=O)c1ccc(OC)cc1", "note": "[Compound 12]", "values": [{"measurement": "progress of cytotoxicity (IC50) over day 3, 5 and 7", "setting": "[1]", "result": "an optimum IC50 value was obtained by day 5"}]}, {"smiles": "CC[C@H]1CN2CCc3cc(OC)c(OC)cc3[C@@H]2C[C@@H]1C[C@@H]1c2cc(OC)c(OC)cc2CCN1C(=S)[S-].[Na+]", "note": "[Compound 13]", "values": [{"measurement": "progress of cytotoxicity (IC50) over day 3, 5 and 7", "setting": "[1]; [5]", "result": "an optimum IC50 value was obtained by day 5"}, {"measurement": "activation to emetine at pH 5.5", "setting": "[2]", "result": "activated to emetine"}, {"measurement": "percent hydrolysis to emetine at pH 5.5", "setting": "[2]; phosphate buffer pH 5.5, 37 °C, within 48 hours", "result": "about 94.5%"}, {"measurement": "percent emetine released (hydrolysis to emetine) at pH 6.5", "setting": "[2]; within 48 hours", "result": 13.2, "unit": "%"}, {"measurement": "toxicity on three-week follow-up", "setting": "healthy mice", "result": "no noticeable effect of toxicity"}, {"measurement": "appearance of mice", "setting": "healthy mice; iv", "result": "appeared healthy with no noticeable signs of toxicity"}, {"measurement": "percent weight loss relative to control mice", "setting": "healthy mice; iv", "result": "no significant difference"}, {"measurement": "percent weight change within 48 hours versus control group", "setting": "healthy mice; iv", "result": "very similar to that obtained for the control group"}, {"measurement": "signs of toxicity", "setting": "healthy mice; iv", "result": "no sign of toxicity"}, {"measurement": "7th day IC50 fold higher than emetine", "setting": "[3]; LNCaP and PC3, 7th day, relative to emetine", "result": "about 3 fold"}]}, {"smiles": "CC[C@H]1CN2CCc3cc(OC)c(OC)cc3[C@@H]2C[C@@H]1C[C@@H]1c2cc(OC)c(OC)cc2CCN1C(=S)SCc1ccccc1", "note": "[Compound 14]", "values": [{"measurement": "fold increase of IC50 relative to 13", "setting": "[4]", "result": "about 24 fold"}, {"measurement": "fold increase of IC50 relative to 13", "setting": "[1]; PC3, 7 day, relative to compound 13", "result": "~18", "unit": "fold"}, {"measurement": "progress of cytotoxicity (IC50) over day 3, 5 and 7", "setting": "[1]; [5]", "result": "progressive decrease in IC50 values"}]}, {"smiles": "CC[C@H]1CN2CCc3cc(OC)c(OC)cc3[C@@H]2C[C@@H]1C[C@@H]1c2cc(OC)c(OC)cc2CCN1C(=O)OCc1ccccc1", "note": "[Compound 15]", "values": [{"measurement": "progress of cytotoxicity (IC50) over day 3, 5 and 7", "setting": "[1]; [5]", "result": "progressive decrease in IC50 values"}]}, {"smiles": "CC[C@H]1CN2CCc3cc(OC)c(OC)cc3[C@@H]2C[C@@H]1C[C@@H]1c2cc(OC)c(OC)cc2CCN1C(=O)/C=C\\C(=O)O", "note": "[Compound 21]", "values": [{"measurement": "activation to emetine at pH 5.5", "setting": "[2]", "result": "activated to emetine"}, {"measurement": "percent emetine released (hydrolysis to emetine) at pH 6.5", "setting": "[2]; within 48 hours", "result": "about 50%"}]}, {"smiles": "CC[C@H]1CN2CCc3cc(OC)c(OC)cc3[C@@H]2C[C@@H]1C[C@@H]1c2cc(OC)c(OC)cc2CCN1C(=O)/C=C(/C)C(=O)O", "note": "[Compound 22]", "values": [{"measurement": "activation to emetine at pH 5.5", "setting": "[2]", "result": "activated to emetine"}, {"measurement": "percent emetine released (hydrolysis to emetine) at pH 6.5", "setting": "[2]; within 48 hours", "result": "~80", "unit": "%"}]}, {"smiles": "CC[C@H]1CN2CCc3cc(OC)c(OC)cc3[C@@H]2C[C@@H]1C[C@@H]1c2cc(OC)c(OC)cc2CCN1C(=O)CCC(=O)[O-].[Na+]", "note": "[Compound 24]", "values": [{"measurement": "progress of cytotoxicity (IC50) over day 3, 5 and 7", "setting": "[1]", "result": "an optimum IC50 value was obtained by day 5"}]}, {"smiles": "CC[C@H]1CN2CCc3cc(OC)c(OC)cc3[C@@H]2C[C@@H]1C[C@@H]1c2cc(OC)c(OC)cc2CCN1C(=O)/C=C\\C(=O)[O-].[Na+]", "note": "[Compound 25]", "values": [{"measurement": "activation to emetine at pH 5.5", "setting": "[2]", "result": "activated to emetine"}]}, {"smiles": "CC[C@H]1CN2CCc3cc(OC)c(OC)cc3[C@@H]2C[C@@H]1C[C@@H]1c2cc(OC)c(OC)cc2CCN1C(=O)/C=C(/C)C(=O)[O-].[Na+]", "note": "[Compound 26]", "values": [{"measurement": "progress of cytotoxicity (IC50) over day 3, 5 and 7", "setting": "[1]", "result": "an optimum IC50 value was obtained by day 5"}, {"measurement": "activation to emetine at pH 5.5", "setting": "[2]", "result": "activated to emetine"}, {"measurement": "percent emetine released (hydrolysis to emetine) at pH 6.5", "setting": "[2]; within 48 hours", "result": "about 50%"}, {"measurement": "toxicity on three-week follow-up", "setting": "healthy mice", "result": "no noticeable effect of toxicity"}, {"measurement": "percent weight change within 48 hours versus control group", "setting": "healthy mice; iv", "result": "very similar to that obtained for the control group"}, {"measurement": "signs of toxicity", "setting": "healthy mice; iv", "result": "no sign of toxicity"}]}, {"smiles": "CC[C@H]1CN2CCc3cc(OC)c(OC)cc3[C@@H]2C[C@@H]1C[C@@H]1c2cc(OC)c(OC)cc2CCN1C(=O)/C=C(/CC(=O)[O-])C(=O)[O-].[Na+].[Na+]", "note": "[Compound 27]", "values": [{"measurement": "activation to emetine at pH 5.5", "setting": "[2]", "result": "activated to emetine"}]}, {"smiles": "CC[C@H]1CN2CCc3cc(OC)c(OC)cc3[C@@H]2C[C@@H]1C[C@H]1NCCc2cc(OC)c(OC)cc21.Cl.Cl", "note": "[emetine, Emetine, reference compound]", "values": [{"measurement": "lethality", "setting": "healthy mice; iv, 33 mg/kg body weight, within the period of study", "result": "did not kill the mice"}, {"measurement": "average weight loss over a 48 hour period", "setting": "healthy mice; iv, 33 mg/kg daily dosing", "result": "about 3.6%"}, {"measurement": "appearance of mice", "setting": "healthy mice; iv", "result": "appeared lethargic"}, {"measurement": "percent weight loss relative to control mice", "setting": "healthy mice; iv", "result": "about 4"}, {"measurement": "lethality", "setting": "healthy mice; iv, single dose 100 mg/kg body weight, within 48 hours", "result": "killed all three mice"}, {"measurement": "IC50", "setting": "[3]; Homo sapiens, LNCaP, read-out: IC50 range of emetine", "result": "23.7 to 32.9", "unit": "nM"}]}]}
